Values after ≈ are worked out from the molar mass of the structure shown. Active and inactive are the calls of the source. The rule behind the calls is not given here.
Legend:
Enterococcus faecium [1] = assay: Antibacterial activity against Enterococcus faecium ATCC 19434; assay type: functional
Outline: (§1)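 Incubation 24/48 h at 37 °C. MIC read as the lowest concentration inhibiting growth. MBC determined by transferring 10 μL from wells onto blood agar, taken as the lowest concentration with no visible growth.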

Enterococcus faecalis [2] = assay: Antibacterial activity against Enterococcus faecalis ATCC 29212; assay type: functional
Enterococcus faecium [3] = assay: Antibacterial activity against vancomycin-resistant Enterococcus faecium SR7917; assay type: functional
Enterococcus faecalis [4] = assay: Antibacterial activity against vancomycin-resistant Enterococcus faecalis SR7914; assay type: functional
Staphylococcus aureus [5] = assay: Antibacterial activity against methicillin-sensitive Staphylococcus aureus ATCC 29213; assay type: functional; outline: as §1
Staphylococcus aureus [6] = assay: Antibacterial activity against methicillin-resistant Staphylococcus aureus SR3637; assay type: functional
Escherichia coli [7] = assay: Antibacterial activity against permeabilized Escherichia coli DH5[alpha] assessed as log reduction of colony forming unit at 10 uM; assay type: functional, organism-based
Outline: (§2)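 Competent (permeabilized) E. coli DH5α cells were mixed with 5 ng pUC18 (ampR) and serially diluted compound or buffer only. Steps: 30 min on ice, heat shock at 42 °C for 90 s, 5 min on ice, then LB without antibiotic for 1 h at 37 °C with shaking. Plated on LB agarose with ampicillin 100 μg/mL overnight at 37 °C. Colonies counted against the no-compound control.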

[8] = Induction of apoptosis in human Erythroid progenitor cells assessed as caspase 3/7 activation after 4 hrs by Caspase-Glo 3/7 assay
Outline: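 Cord-blood-derived human erythroid progenitor cells plated at 25000 cells/well and exposed to compound prediluted in medium. Caspase 3/7 activation read by Caspase-Glo 3/7 luminescence 4 h after addition, normalized to untreated control cells set as 100%.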

Enterococcus faecium [9] = assay: Antibacterial activity against vancomycin-resistant Enterococcus faecium VanA419/ana after 24 to 48 hrs by microdilution method; assay type: functional
Outline: (§3)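 Broth microdilution MIC on clinical isolates from Teaching Hospital Olomouc, stored at −80 °C. Compounds were serially diluted in brain heart infusion broth over 200–1.56 μg/mL (sometimes extended to 0.78 μg/mL), with an inoculum of 10⁵⁻⁶ CFU/ml per well. Plates were incubated at 37 °C and read at 24/48 h. MIC was taken as the lowest concentration inhibiting growth.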

Escherichia coli [10] = assay: Antibacterial activity against Escherichia coli after 24 to 48 hrs by microdilution method; assay type: functional; outline: as §1
Enterococcus faecalis [11] = assay: Antibacterial activity against Enterococcus faecalis CCM 4224 after 24 to 48 hrs by microdilution method; assay type: functional; outline: as §1
[12] = Cytotoxicity against human Erythroid progenitor cells assessed as maximum safe concentration after 48 hrs by CellTiter-blue assay; assay type: cell-based; settings: read-out: Activity
Outline: (§4)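 Normal human erythroid progenitor cells, expanded from umbilical cord blood, plated at 25000 cells/well immediately before compound addition (added as a 5× predilution in culture medium). Viability by CellTiter-Blue fluorescence 48 h after addition, normalized to untreated cells set as 100%.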

[13] = tested on: Staphylococcus epidermidis; assay: Antibacterial activity against methicillin-resistant Staphylococcus epidermidis 8700/B after 24 to 48 hrs by microdilution method; assay type: functional; outline: as §3
Pseudomonas aeruginosa = assay: Antibacterial activity against Pseudomonas aeruginosa after 24 to 48 hrs by microdilution method; assay type: functional; outline: as §1
Bacillus subtilis [14] = assay: Inhibition of Bacillus subtilis RNA polymerase using [alpha-32P]-UTP at 1 mM pretreated for 5 mins measured after 15 mins by electrophoresis analysis
Outline: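 Reconstituted B. subtilis RNAP σA holoenzyme (6 nM) with supercoiled pLK7 template carrying the rrnB P1 promoter (4 ng/μL). Nucleotides: ATP/CTP/GTP 200 μM, UTP 10 μM plus 2 μM [α-³²P]-UTP. Compound at 1 mM; 5 min preincubation at 30 °C, started with RNAP, stopped after 15 min with formamide/EDTA.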

Bacillus subtilis [15] = assay: Antibacterial activity against Bacillus subtilis after 24 to 48 hrs by microdilution method; assay type: functional; outline: as §1
[16] = Cytotoxicity against human Erythroid progenitor cells assessed as cell viability after 48 hrs by CellTiter-blue assay; assay type: cell-based; outline: as §4
Streptococcus agalactiae = assay: Antibacterial activity against Streptococcus agalactiae after 24 to 48 hrs by microdilution method; assay type: functional; outline: as §1
Escherichia coli [17] = assay: Antibacterial activity against permeabilized Escherichia coli DH5[alpha] assessed as cell killing at 10 uM; assay type: functional; outline: as §2
Staphylococcus aureus [18] = assay: Antibacterial activity against Staphylococcus aureus CCM 4223 after 24 to 48 hrs by microdilution method; assay type: functional; outline: as §1

Compound	Activity [8]	MIC (Enterococcus faecium [9]) [µg/mL]	MIC (Escherichia coli [10]) [µg/mL]	MIC (Enterococcus faecalis [11]) [µg/mL]	MNTC at 48 h [12] [µg/mL]	MIC [13] [µg/mL]	MIC (Pseudomonas aeruginosa) [µg/mL]	inhibition (Bacillus subtilis [14])	MIC (Bacillus subtilis [15]) [µg/mL]	IC50 [16] [µg/mL]	MIC (Streptococcus agalactiae) [µg/mL]	other results
CC(C)C[C@@H](NC[C@@H](NC(=O)N[C@H](C(=O)O)C(C)C)[C@@H]1CCNC(=N)N1)C(=O)NCCCN[C@H](C(=O)O)[C@H](O[C@@H]1O[C@H](CN)[C@@H](O)[C@H]1O)[C@H]1O[C@@H](n2ccc(=O)[nH]c2=O)[C@H](O)[C@@H]1O												MIC (Enterococcus faecium [1]): > 64 µg/mL; MIC (Enterococcus faecalis [2]): > 64 µg/mL; MIC (Enterococcus faecium [3]): > 64 µg/mL; MIC (Enterococcus faecalis [4]): > 64 µg/mL; MIC (Staphylococcus aureus [5]): > 64 µg/mL; MIC (Staphylococcus aureus [6]): > 64 µg/mL
CCCCCCCCCCCCCCCCOP(=O)(CCN1C[C@@H](O)[C@H](O)C1)OC[C@H]1O[C@@H](n2ccc(=O)[nH]c2=O)[C@H](O)[C@@H]1O (mixture of isomers)												Activity (Escherichia coli [7]): Active
CCCCCCCCCCCCCCCCOP(=O)(CCN1C[C@@H](O)[C@H](O)C1)OC[C@H]1O[C@@H](n2ccc(=O)[nH]c2=O)[C@H](O)[C@@H]1O (stereo in doubt; 12i-P1) [listing 1 of 2 here]	Toxic											
CCCCCCCCCCCCCCCCOCCCOP(=O)(CCN1C[C@@H](O)[C@H](O)C1)OC[C@H]1O[C@@H](n2ccc(=O)[nH]c2=O)[C@H](O)[C@@H]1O (some centres not stated)	Non-toxic	6.25 (≈ 8.68 µM)	> 200	12.5 (≈ 17.4 µM)	62.5	3.13 (≈ 4.35 µM)	> 200	inactive	6.25 (≈ 8.68 µM)	91 (≈ 126 µM)	3.13 (≈ 4.35 µM)	Activity (Escherichia coli [7]): Active; Activity (Escherichia coli [17]): 90%
CCCCCCCCCCCCCCCCOCCCOP(=O)(CCN1C[C@@H](O)[C@@H](O)[C@@H](O)C1)OC[C@H]1O[C@@H](n2ccc(=O)[nH]c2=O)[C@H](O)[C@@H]1O (some centres not stated)	Non-toxic		> 200		62.5		> 200	inactive		149 (≈ 199 µM)	12.5 (≈ 16.7 µM)	
CCCCCCCCCCCCCCCCOCCCOP(=O)(CCN1C[C@@H](O)[C@H](O)C1)OC[C@H]1O[C@@H](n2ccc(N)nc2=O)[C@H](O)[C@@H]1O (some centres not stated)	Non-toxic	6.25 (≈ 8.69 µM)	> 200	6.25 (≈ 8.69 µM)	31.2	6.25 (≈ 8.69 µM)	> 200		3.13 (≈ 4.35 µM)	67 (≈ 93.2 µM)	3.13 (≈ 4.35 µM)	MIC (Staphylococcus aureus [18]): 25 µg/mL (≈ 34.8 µM)
CCCCCCCCCCCCCCCCOCCCOP(=O)(CCN1C[C@H](O)[C@@H](O)C1)OC[C@H]1O[C@@H](n2ccc(=O)[nH]c2=O)[C@H](O)[C@@H]1O (some centres not stated)	Non-toxic	6.25 (≈ 8.68 µM)	> 200	12.5 (≈ 17.4 µM)	31.2	6.25 (≈ 8.68 µM)	> 200	inactive	6.25 (≈ 8.68 µM)	47 (≈ 65.3 µM)	6.25 (≈ 8.68 µM)	
CCCCCCCCCCCCCCCCOP(=O)(CCN1C[C@@H](O)[C@H](O)C1)OC[C@H]1O[C@@H](n2ccc(=O)[nH]c2=O)[C@H](O)[C@@H]1O (stereo in doubt; 12i-P1) [listing 2 of 2 here]												Activity (Enterococcus faecalis [11]): Active; Activity (Staphylococcus aureus [18]): Active; Activity (Bacillus subtilis [15]): Active; Activity (Streptococcus agalactiae): Active
CCOP(=O)(CCN1C[C@@H](O)[C@H](O)C1)OC[C@H]1O[C@@H](n2ccc(=O)[nH]c2=O)[C@H](O)[C@@H]1O (some centres not stated)	Non-toxic		> 200				> 200					
CC(C)(C)C(=O)SCCOP(=O)(CCN1C[C@@H](O)[C@H](O)C1)OC[C@H]1O[C@@H](n2ccc(=O)[nH]c2=O)[C@H](O)[C@@H]1O (some centres not stated)	Non-toxic		> 200		> 1000		> 200			> 1000		

Source: ChEMBL document CHEMBL1921744, “Lipophosphonoxins: new modular molecular structures with significant antibacterial properties” (J Med Chem, 2011)
